How the values were obtained:
Type in all cases: functional, organism-based
[1] = system: Human immunodeficiency virus 1; experiment: Antiviral activity against HIV1 3B in MT4 cells; conditions: Human immunodeficiency virus 1, 3B
Outline: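 MT4 T-cell line infected with HIV-1 IIIB (from H9/HTLV-IIIB supernatants) at 100× the inoculum giving 50% growth reduction; incubated 5 days with a range of compound concentrations. Virus cytopathic effect read by MTS staining; IC50 taken as mean of one triplicate experiment. Cytotoxicity measured in parallel on uninfected cells.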

[2] = system: Human immunodeficiency virus 1; experiment: Antiviral activity against HIV1 HxB2 using HeLa MAGI assay; conditions: Human immunodeficiency virus 1, HxB2
Outline: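 HeLa CD4-LTR-β-gal cells infected with HxB2 (from molecular clone pHxB2-D) or isogenic RT mutants; HIV-LTR-driven β-galactosidase quantified with chemiluminescent substrate 3 days post-infection. IC50 is the concentration inhibiting 50% of signal relative to untreated controls. Cytotoxicity measured in parallel by CellTiter96.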

[3] = system: Human immunodeficiency virus 1; experiment: Antiviral activity against HIV1 K103N mutant using HeLa MAGI assay; conditions: Human immunodeficiency virus 1, K103N
Outline: (§1)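 HeLa CD4-LTR-β-gal cells infected with isogenic recombinant HIV-1 built on the HxB2 backbone and carrying the RT mutation (K103N, V106A or Y181C). Infection was read by a chemiluminescent β-galactosidase signal 3 days after infection. The IC50 is the concentration giving 50% inhibition of the signal relative to untreated controls. Cytotoxicity was run in parallel by CellTiter96; highest concentration mostly 0.5 µM.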

[4] = system: Human immunodeficiency virus 1; experiment: Antiviral activity against HIV1 Y181C mutant using HeLa MAGI assay; conditions: Human immunodeficiency virus 1, Y181C; outline: as §1
[5] = system: Human immunodeficiency virus 1; experiment: Antiviral activity against HIV1 V106A mutant using HeLa MAGI assay; conditions: Human immunodeficiency virus 1, V106A; outline: as §1

Molecule `Cc1cc(S(=O)(=O)N(C)C)ccc1NC(=O)COc1ccc(Cl)cc1C(=O)c1cc(F)cc(C(F)(F)F)c1` has an IC50 [1] of 10 nM, an IC50 [2] of 8 nM and an IC50 [3] of 6 nM.

`Cc1cc(NCCCN2CCCC2)ccc1NC(=O)COc1ccc(Cl)cc1C(=O)c1cc(F)cc(F)c1` was tested, and the IC50 [1] was 18 nM and the IC50 [3] was 109 nM.

`Cc1cc(OCCCS(N)(=O)=O)ccc1NC(=O)COc1ccc(Cl)cc1C(=O)c1cc(F)cc(C(F)(F)F)c1` was tested, and the IC50 [4] was 6 nM, the IC50 [1] was 7 nM and the IC50 [2] was 3 nM. For the same molecule, the IC50 [3] was 4 nM.

`Cc1cc(NC(=O)CCN2CCOCC2)ccc1NC(=O)COc1ccc(Cl)cc1C(=O)c1cc(F)cc(F)c1` showed an IC50 [1] of 5 nM and an IC50 [3] of 9 nM.

In the case of `COc1ccc(NC(=O)COc2ccc(Cl)cc2C(=O)c2cc(F)cc(F)c2)cn1`, the IC50 [3] is reported as 72 nM.

With `COc1cc(OC)cc(C(=O)c2cc(Cl)ccc2OCC(=O)Nc2ccc(S(N)(=O)=O)cc2C)c1` the IC50 [4] was 13 nM, the IC50 [5] was 500 nM and the IC50 [3] was 370 nM.

`Cc1cc(S(N)(=O)=O)ccc1NC(=O)COc1ccc(Cl)cc1C(=O)c1cc(C#N)cc(C(F)(F)F)c1` was tested, and the IC50 [4] was 2 nM, the IC50 [5] was 5.6 nM and the IC50 [3] was 1.1 nM.

Work on `Cc1cc(C#N)cc(C(=O)c2cc(Cl)ccc2OCC(=O)Nc2cnc(S(N)(=O)=O)cc2C)c1` yielded an IC50 [4] of 4 nM, an IC50 [5] of 2 nM and an IC50 [3] of 7 nM.

For `Cc1cc(S(N)(=O)=O)ccc1NC(=O)COc1ccc(Cl)cc1C(=O)c1cc(Br)cc(C(F)(F)F)c1`, the IC50 [4] was 290 nM, the IC50 [5] was 18 nM and the IC50 [3] was 93 nM.

Molecule `Cc1cc(S(N)(=O)=O)ccc1NC(=O)COc1ccc(Cl)cc1C(=O)c1cc(Cl)cc(C#N)c1` has an IC50 [4] of 0.7 nM, an IC50 [5] of 3.4 nM and an IC50 [3] of 1 nM.

Work on `Cc1cc(C)cc(C(=O)c2cc(Cl)ccc2OCC(=O)Nc2ccc(S(N)(=O)=O)cc2C)c1` yielded an IC50 [4] of 3 nM, an IC50 [5] of 4.2 nM and an IC50 [3] of 3.3 nM.

Work on `CCN(CC)CCCNc1ccc(NC(=O)COc2ccc(Cl)cc2C(=O)c2cc(F)cc(F)c2)c(C)c1` yielded an IC50 [1] of 41 nM and an IC50 [3] of 96 nM.

`Cc1cc(S(N)(=O)=O)ccc1NC(=O)COc1ccc(Cl)cc1C(=O)c1cc(N)cc(C#N)c1` was tested, and the IC50 [4] was 450 nM, the IC50 [5] was 18 nM and the IC50 [3] was 140 nM.

`Cc1cc(C#N)cc(C(=O)c2cc(Cl)ccc2OCC(=O)Nc2ccc(S(N)(=O)=O)nc2C)c1` was tested, and the IC50 [4] was 4 nM, the IC50 [5] was 3 nM and the IC50 [3] was 6 nM.

`O=C(COc1ccc(Cl)cc1C(=O)c1cc(F)cc(F)c1)Nc1ccc(Cl)nc1` showed an IC50 [3] of 67 nM.

Work on `Cc1cc(S(N)(=O)=O)ccc1NC(=O)COc1ccc(Cl)cc1C(=O)c1cccc(C#N)c1` yielded an IC50 [4] of 1.5 nM, an IC50 [5] of 30 nM and an IC50 [3] of 1.5 nM.

`Cc1nc(S(N)(=O)=O)ccc1NC(=O)COc1ccc(Cl)cc1C(=O)c1cc(Cl)cc(C#N)c1` showed an IC50 [4] of 3 nM, an IC50 [5] of 7 nM and an IC50 [3] of 3 nM.

With `Cc1cc(S(N)(=O)=O)ncc1NC(=O)COc1ccc(Cl)cc1C(=O)c1cc(Cl)cc(C#N)c1` the IC50 [4] was 2 nM, the IC50 [5] was 10 nM and the IC50 [3] was 5 nM.

Work on `Cc1cc(C#N)cc(C(=O)c2cc(Cl)ccc2OCC(=O)Nc2ccc(S(N)(=O)=O)cc2C)c1` yielded an IC50 [4] of 1.9 nM, an IC50 [5] of 1.4 nM and an IC50 [3] of 0.9 nM.

`O=C1Nc2ccc(Cl)cc2C(C#CC2CC2)(C(F)(F)F)O1` (single isomer, unassigned) [EFAVIRENZ] was tested, and the IC50 [4] was 1.6 nM, the IC50 [5] was 1.8 nM and the IC50 [3] was 25 nM.

`CNS(=O)(=O)c1ccc(NC(=O)COc2ccc(Cl)cc2C(=O)c2cc(F)cc(C(F)(F)F)c2)c(C)c1` was tested, and the IC50 [1] was 8 nM, the IC50 [2] was 3 nM and the IC50 [3] was 2 nM.

Molecule `Cc1cc(OCCCNC(N)=O)ccc1NC(=O)COc1ccc(Cl)cc1C(=O)c1cc(F)cc(C(F)(F)F)c1` has an IC50 [4] of 10 nM, an IC50 [1] of 6 nM and an IC50 [2] of 4 nM. The IC50 [3] was 4 nM.

`Cc1ccccc1NC(=O)COc1ccc(Cl)cc1C(=O)c1cc(F)cc(F)c1` gave an IC50 [4] of 25 nM, an IC50 [1] of 25 nM and an IC50 [2] of 8 nM. The IC50 [3] was 38 nM.

Molecule `Cc1cc(N2CC[S+]([O-])CC2)ccc1NC(=O)COc1ccc(Cl)cc1C(=O)c1cccc(C#N)c1` has an IC50 [4] of 6 nM and an IC50 [3] of 5 nM.

For `Cc1cc(C#N)cc(C(=O)c2cc(Cl)ccc2OCC(=O)Nc2ncc(S(N)(=O)=O)cc2C)c1`, the IC50 [3] was 93 nM.

`Cc1cc(N2CC[S+]([O-])CC2)ccc1NC(=O)COc1ccc(Cl)cc1C(=O)c1ccccc1` was tested, and the IC50 [4] was 150 nM, the IC50 [5] was 1400 nM and the IC50 [3] was 100 nM.

`Cc1cc(NCCCn2ccnc2)ccc1NC(=O)COc1ccc(Cl)cc1C(=O)c1cc(F)cc(F)c1` gave an IC50 [1] of 37 nM and an IC50 [3] of 158 nM.

`Cc1cc(N2CC[S+]([O-])CC2)ccc1NC(=O)COc1ccc(Cl)cc1C(=O)c1ccc(C#N)cc1` showed an IC50 [4] of 355 nM, an IC50 [5] of 1400 nM and an IC50 [3] of 44 nM.

Molecule `Cc1cc(Cl)cc(C(=O)c2cc(Cl)ccc2OCC(=O)Nc2ccc(S(N)(=O)=O)cc2C)c1` has an IC50 [4] of 3.3 nM, an IC50 [5] of 9.4 nM and an IC50 [3] of 3.6 nM.

With `Cc1ccnc2c1NC(=O)c1cccnc1N2C1CC1` [NEVIRAPINE] the IC50 [4] was 10300 nM, the IC50 [5] was 8200 nM and the IC50 [3] was 5800 nM.

With `Cc1cc(S(N)(=O)=O)ccc1NC(=O)COc1ccc(Cl)cc1C(=O)c1cc(Cl)cc(Br)c1` the IC50 [4] was 6.9 nM, the IC50 [5] was 13 nM and the IC50 [3] was 6.1 nM.

With `Cc1cc(S(N)(=O)=O)ccc1NC(=O)COc1ccc(Cl)cc1C(=O)c1cc(F)cc(C(F)(F)F)c1` the IC50 [4] was 2.9 nM, the IC50 [1] was 1 nM and the IC50 [2] was 1.4 nM. The IC50 [5] was 10.5 nM and the IC50 [3] was 2 nM.

`Cc1cc(N2CC[S+]([O-])CC2)ccc1NC(=O)COc1ccc(Cl)cc1C(=O)c1ccccc1C#N` was tested, and the IC50 [4] was 700 nM, the IC50 [5] was 2000 nM and the IC50 [3] was 155 nM.
